Measured values: PubChem BioAssay AID1325 (NMMLSC, 2008)
Among all 190,000 compounds or so, about 200 (0.11%) were called active. Many of the other results were omitted from the sample, so actives are more common in it than they were. Unmarked numbers belong to inactive results.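 Rule for the calls: active = inhibition above 80%; inactive = the rest.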

Target: Broad substrate specificity ATP-binding cassette transporter ABCG2 (Homo sapiens) (UniProt Q9UNQ0)
Experiment: blockers of JC-1 export by ABCG2 – multiplex with ABCB1, IgMXP3 cells, flow cytometry, primary screen (AID 1325);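 note: 0% = DMSO and 100% = nicardipine control wells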
Settings: JC-1 efflux, at 6.6 µM, hits give high values
How it was run: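 Test system: IgMXP3 cells (ABCG2) mixed with DDAO far-red-labelled CCRF-Adr cells (ABCB1). Reagent: JC-1 transporter substrate. Compound dosing: single test compound dose, 6.6 µM final. Times: 10 min compound exposure, 25 °C. Detection: flow cytometry of retained JC-1 fluorescence. Read-out basis: efflux inhibition in percent versus controls. Controls: nicardipine and DMSO wells.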

Chain of Broad substrate specificity ATP-binding cassette transporter ABCG2 (Homo sapiens) (Q9UNQ0 whole entry, looked up): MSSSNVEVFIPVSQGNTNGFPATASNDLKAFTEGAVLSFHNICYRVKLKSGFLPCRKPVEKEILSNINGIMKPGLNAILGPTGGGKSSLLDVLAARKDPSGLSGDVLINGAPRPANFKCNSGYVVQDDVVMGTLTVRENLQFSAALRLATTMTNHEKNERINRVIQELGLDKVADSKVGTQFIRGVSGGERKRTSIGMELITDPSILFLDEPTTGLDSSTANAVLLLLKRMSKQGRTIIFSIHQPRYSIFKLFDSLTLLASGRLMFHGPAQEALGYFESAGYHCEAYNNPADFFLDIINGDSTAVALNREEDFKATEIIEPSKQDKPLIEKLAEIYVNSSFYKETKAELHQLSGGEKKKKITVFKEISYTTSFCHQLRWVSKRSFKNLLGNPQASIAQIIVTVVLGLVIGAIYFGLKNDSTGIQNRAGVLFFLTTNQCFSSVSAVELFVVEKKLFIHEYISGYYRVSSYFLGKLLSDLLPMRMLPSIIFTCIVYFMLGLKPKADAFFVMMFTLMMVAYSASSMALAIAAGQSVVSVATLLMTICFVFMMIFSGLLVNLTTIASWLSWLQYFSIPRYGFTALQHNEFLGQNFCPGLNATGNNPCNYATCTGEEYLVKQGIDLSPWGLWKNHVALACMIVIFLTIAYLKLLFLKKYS

Point of comparison: `c1ccc(-n2nnnc2-c2cccnc2)cc1`, inhibition 1.93%. Against it:
- Cc1ccc(SCCC(=O)NC(C(C)C)C(C)C)cc1 — higher, 29.5%
- CCOC(=O)CNc1nc2ccccc2n2c(C)nnc12 — higher, 4.58%
- Cc1cc(C(=O)COC(=O)c2cccs2)c(C)n1-c1c(C)n(C)n(-c2ccccc2)c1=O — lower, 1.17%
- COc1ccc(-n2c(C)cc(C(=O)CSc3nnc(-c4cccs4)o3)c2C)cc1 — higher, 4.95%
- Brc1ccc(-c2csc(N/N=C/c3cccnc3)n2)cc1 — lower, -0.01%
- O=C(COC(=O)c1ccccc1)Nc1cccc(S(=O)(=O)N2CCOCC2)c1 — higher, 8.84%
- Cc1ccc(NC(=O)C(=O)NCc2ccc(/C=N/NC(=O)c3c(C)nc4cc(C)ccn34)o2)cc1 — higher, 24.5%
- COc1cccc(OC)c1C(=O)Nc1ccc(Cc2ccncc2)cc1 — lower, 1.46%
- CCOc1ccc(C(CC(=O)O)NC(=O)C23CC4CC(CC(C4)C2)C3)cc1OC (stereo not given) — lower, -1.01%
- O=[N+]([O-])c1ccc2[nH]c3c(c2c1)CCCC3O (stereo not given) — higher, 14.8%
- O=C(NC1CC1)C1CCCN(C(=O)NC2CCCCC2)C1 (stereo not given) — higher, 6.29%
- CCN(CC)c1ccc([N+](=O)[O-])cc1C(=O)O — higher, 3.47%
- COc1cccc2cc(/C(C)=N/NC(=O)c3ccco3)oc12 — higher, 6.63%
- CC(=O)N1CCc2cc(Br)cc(S(=O)(=O)CCC(=O)Nc3c(C)n(C)n(-c4ccccc4)c3=O)c21 — lower, -0.95%
- O=C(Cn1ncc(N2CCCC2)c(Br)c1=O)c1ccc(Cl)cc1 — higher, 8.74%
- O=C(N/C(=C\c1ccc(F)cc1)C(=O)N1CCCCCC1)c1ccccc1 — lower, 0.94%
- CCc1nnc(NC(=O)Cc2cccs2)s1 — lower, -0.23%
- Cc1c(Cl)cnc(NC(=O)COC(=O)c2ccc(S(=O)(=O)NCc3ccco3)cc2)c1Cl — lower, -0.23%
- COc1cccc(/C(C)=N/Nc2ncc(Cl)cc2Cl)c1 — higher, 16.5%
- Cc1ccccc1N/C(SCc1ccc(Cl)cc1)=C(/C#N)C(N)=O — higher, 9.99%
- C/C(N)=C(/C#N)C(=O)COC(=O)C1CCN(C(=O)c2ccc(Cl)cc2)CC1 — higher, 6.63%
- Cc1c(C(=O)NCCCc2ccccc2)cccc1[N+](=O)[O-] — higher, 5.18%

In the case of `COc1ccc(-n2c(C)cc(C(=O)COC(=O)c3cc(OC)c(OC)cc3NC(=O)c3cccs3)c2C)cc1`, the inhibition was 91.7% (active).
In the case of `C/C(=N\Nc1ncc(Cl)cc1Cl)c1ccc(S(=O)(=O)NCc2ccco2)cc1`, the inhibition was 81.6% (active).
